In ChEMBL document CHEMBL1240464, “Synthesis, structure and in vitro antibacterial activities of new hybrid disinfectants quaternary ammonium compounds: pyridinium and quinolinium stilbene benzenesulfonates” (2010):
Values after ≈ are worked out from the molar mass of the structure shown. Active and inactive are the calls of the source. The rule behind the calls is not given here.

Experiments:
[1] = system: Staphylococcus aureus; experiment: Antibacterial activity against methicillin-resistant Staphylococcus aureus ATCC 43300 after 8 to 12 hrs by colorimetric microdilution broth technique; type: functional
How it was run: (§1)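 Broth microdilution with a colorimetric read-out. Bacteria were suspended in RPMI1640 with 1% Alamar Blue. Compound was dissolved in DMSO as a 25 mg/ml stock and added to the first row, then serially halved to a 128-fold final dilution. Plates were incubated at 37 °C for 8–12 h. MIC was the lowest concentration preventing the blue-to-red indicator change. Each assay was run at least three times.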

[2] = system: Staphylococcus aureus; experiment: Antibacterial activity against Staphylococcus aureus TISTR517 after 8 to 12 hrs by colorimetric microdilution broth technique; type: functional
How it was run: (§2)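 Broth microdilution in RPMI1640. Bacterial suspension in RPMI1640 is mixed with 1% Alamar Blue. Sample dissolved in DMSO at 25 mg/ml (stock) is added to the first row, then serially diluted two-fold down the plate to 128-fold. Plates are incubated at 37 °C for 8–12 h. MIC is the lowest concentration preventing the Alamar Blue change from blue to red. At least three repeats.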

[3] = system: Bacillus subtilis; experiment: Antibacterial activity against Bacillus subtilis after 8 to 12 hrs by colorimetric microdilution broth technique; type: functional; how it was run: as §2
[4] = system: Enterococcus faecalis; experiment: Antibacterial activity against vancomycin-resistant Enterococcus faecalis ATCC 51299 after 8 to 12 hrs by colorimetric microdilution broth technique; type: functional; how it was run: as §1
[5] = system: Enterococcus faecalis; experiment: Antibacterial activity against Enterococcus faecalis TISTR459 after 8 to 12 hrs by colorimetric microdilution broth technique; type: functional; how it was run: as §1
[6] = system: Pseudomonas aeruginosa; experiment: Antibacterial activity against Pseudomonas aeruginosa after 8 to 12 hrs by colorimetric microdilution broth technique; type: functional; how it was run: as §2
[7] = system: Salmonella typhi; experiment: Antibacterial activity against Salmonella typhi after 8 to 12 hrs by colorimetric microdilution broth technique; type: functional, Salmonella enterica subsp. enterica serovar Typhi; details: Salmonella enterica; how it was run: as §1
[8] = system: Shigella sonnei; experiment: Antibacterial activity against Shigella sonnei after 8 to 12 hrs by colorimetric microdilution broth technique; type: functional; how it was run: as §2
[9] = system: Staphylococcus aureus; experiment: Antibacterial activity against Staphylococcus aureus TISTR517 at up to 300 ug/ml after 8 to 12 hrs by colorimetric microdilution broth technique; type: functional, organism-based; how it was run: as §2
[10] = system: Pseudomonas aeruginosa; experiment: Antibacterial activity against Pseudomonas aeruginosa at up to 300 ug/ml after 8 to 12 hrs by colorimetric microdilution broth technique; type: functional, organism-based; how it was run: as §2
[11] = system: Salmonella typhi; experiment: Antibacterial activity against Salmonella typhi at up to 300 ug/ml after 8 to 12 hrs by colorimetric microdilution broth technique; type: functional, organism-based; details: Salmonella enterica subsp. enterica serovar Typhi; how it was run: as §1
[12] = system: Bacillus subtilis; experiment: Antibacterial activity against Bacillus subtilis at up to 300 ug/ml after 8 to 12 hrs by colorimetric microdilution broth technique; type: functional, organism-based; how it was run: as §2
[13] = system: Enterococcus faecalis; experiment: Antibacterial activity against vancomycin-resistant Enterococcus faecalis ATCC 51299 at up to 300 ug/ml after 8 to 12 hrs by colorimetric microdilution broth technique; type: functional, organism-based; how it was run: as §1
[14] = system: Enterococcus faecalis; experiment: Antibacterial activity against Enterococcus faecalis TISTR459 at up to 300 ug/ml after 8 to 12 hrs by colorimetric microdilution broth technique; type: functional, organism-based; how it was run: as §2
[15] = system: Shigella sonnei; experiment: Antibacterial activity against Shigella sonnei at up to 300 ug/ml after 8 to 12 hrs by colorimetric microdilution broth technique; type: functional, organism-based; how it was run: as §2

SMILES: CN(C)c1ccc(/C=C/c2ccc3ccccc3[n+]2C)cc1.Nc1ccc(S(=O)(=O)[O-])cc1
- MIC [1]: 2.34 µg/mL
- MIC [2]: 75 µg/mL
- MIC [3]: 18.8 µg/mL
- MIC [4]: 18.8 µg/mL
- MIC [5]: 75 µg/mL
- MIC [6]: 150 µg/mL
- MIC [7]: 75 µg/mL
- MIC [8]: 75 µg/mL

SMILES: CN(C)c1ccc(/C=C/c2ccc3ccccc3[n+]2C)cc1.COc1ccc(S(=O)(=O)[O-])cc1
- MIC [9]: inactive
- MIC [10]: inactive
- MIC [11]: inactive

SMILES: CCOc1ccc(/C=C/c2ccc3ccccc3[n+]2C)cc1.Nc1ccc(S(=O)(=O)[O-])cc1
- MIC [1]: 4.68 µg/mL
- MIC [2]: 37.5 µg/mL
- MIC [3]: 37.5 µg/mL
- MIC [4]: 75 µg/mL
- MIC [5]: 37.5 µg/mL
- MIC [7]: 75 µg/mL
- MIC [8]: 75 µg/mL

SMILES: CN(C)c1ccc(/C=C/c2ccc3ccccc3[n+]2C)cc1.O=S(=O)([O-])c1ccc(Br)cc1
- MIC [1]: 2.34 µg/mL
- MIC [2]: 2.34 µg/mL
- MIC [3]: 2.34 µg/mL
- MIC [4]: 2.34 µg/mL
- MIC [5]: 2.34 µg/mL
- MIC [6]: 300 µg/mL
- MIC [7]: 300 µg/mL
- MIC [8]: 2.34 µg/mL

SMILES: CCOc1ccc(/C=C/c2cccc[n+]2C)cc1.COc1ccc(S(=O)(=O)[O-])cc1
- MIC [9]: inactive
- MIC [12]: inactive
- MIC [13]: inactive
- MIC [14]: inactive
- MIC [10]: inactive
- MIC [11]: inactive
- MIC [15]: inactive

SMILES: CN(C)c1ccc(/C=C/c2ccc3ccccc3[n+]2C)cc1.Cc1ccc(S(=O)(=O)[O-])cc1
- MIC [1]: 2.34 µg/mL
- MIC [2]: 2.34 µg/mL
- MIC [3]: 2.34 µg/mL
- MIC [4]: 2.34 µg/mL
- MIC [5]: 2.34 µg/mL
- MIC [6]: 300 µg/mL
- MIC [7]: 300 µg/mL
- MIC [8]: 2.34 µg/mL

SMILES: CN[C@H](CC(C)C)C(=O)N[C@H]1C(=O)N[C@@H](CC(N)=O)C(=O)N[C@H]2C(=O)N[C@H]3C(=O)N[C@H](C(=O)N[C@H](C(=O)O)c4cc(O)cc(O)c4-c4cc3ccc4O)[C@H](O)c3ccc(c(Cl)c3)Oc3cc2cc(c3O[C@@H]2O[C@H](CO)[C@@H](O)[C@H](O)[C@H]2O[C@H]2C[C@](C)(N)[C@H](O)[C@H](C)O2)Oc2ccc(cc2Cl)[C@H]1O [VANCOMYCIN]
- MIC [1]: < 2.34 µg/mL
- MIC [2]: 9.37 µg/mL (≈ 6.47 µM)
- MIC [3]: 2.34 µg/mL (≈ 1.61 µM)
- MIC [4]: 2.34 µg/mL (≈ 1.61 µM)
- MIC [5]: 9.38 µg/mL (≈ 6.47 µM)
- MIC [6]: 2.34 µg/mL (≈ 1.61 µM)
- MIC [7]: 2.34 µg/mL (≈ 1.61 µM)
- MIC [8]: 2.34 µg/mL (≈ 1.61 µM)

SMILES: CCOc1ccc(/C=C/c2ccc3ccccc3[n+]2C)cc1.O=S(=O)([O-])c1ccc(Br)cc1
- MIC [10]: inactive
- MIC [11]: inactive

SMILES: CN(C)c1ccc(/C=C/c2cccc[n+]2C)cc1.Nc1ccc(S(=O)(=O)[O-])cc1
- MIC [9]: inactive
- MIC [12]: inactive
- MIC [14]: inactive
- MIC [10]: inactive
- MIC [11]: inactive
- MIC [15]: inactive

SMILES: CCOc1ccc(/C=C/c2ccc3ccccc3[n+]2C)cc1.[I-]
- MIC [1]: 2.34 µg/mL
- MIC [3]: 37.5 µg/mL
- MIC [4]: 37.5 µg/mL
- MIC [5]: 75 µg/mL
- MIC [8]: 150 µg/mL

SMILES: CCOc1ccc(/C=C/c2cccc[n+]2C)cc1.Nc1ccc(S(=O)(=O)[O-])cc1 [listing 1 of 2 here]
- MIC [1]: 75 µg/mL

SMILES: CCOc1ccc(/C=C/c2cccc[n+]2C)cc1.Cc1ccc(S(=O)(=O)[O-])cc1
- MIC [1]: 37.5 µg/mL
- MIC [2]: 150 µg/mL
- MIC [3]: 300 µg/mL
- MIC [4]: 300 µg/mL
- MIC [5]: 150 µg/mL
- MIC [6]: 37.5 µg/mL
- MIC [7]: 150 µg/mL
- MIC [8]: 150 µg/mL

SMILES: CCOc1ccc(/C=C/c2cccc[n+]2C)cc1.Nc1ccc(S(=O)(=O)[O-])cc1 [listing 2 of 2 here]
- MIC [9]: inactive
- MIC [12]: inactive
- MIC [13]: inactive
- MIC [14]: inactive
- MIC [10]: inactive
- MIC [11]: inactive
- MIC [15]: inactive

SMILES: CN(C)c1ccc(/C=C/c2cccc[n+]2C)cc1
- MIC [9]: inactive
- MIC [14]: inactive
- MIC [15]: inactive

SMILES: CCOc1ccc(/C=C/c2ccc3ccccc3[n+]2C)cc1
- MIC [9]: inactive
- MIC [10]: inactive
- MIC [11]: inactive

SMILES: CN(C)c1ccc(/C=C/c2cccc[n+]2C)cc1.COc1ccc(S(=O)(=O)[O-])cc1
- MIC [1]: 75 µg/mL
- MIC [2]: 150 µg/mL
- MIC [3]: 150 µg/mL
- MIC [4]: 150 µg/mL
- MIC [5]: 150 µg/mL
- MIC [6]: 150 µg/mL
- MIC [7]: 150 µg/mL
- MIC [8]: 150 µg/mL

SMILES: CN(C)c1ccc(/C=C/c2cccc[n+]2C)cc1.O=S(=O)([O-])c1ccc(Cl)cc1
- MIC [1]: 37.5 µg/mL
- MIC [3]: 300 µg/mL
- MIC [4]: 150 µg/mL
- MIC [6]: 300 µg/mL
- MIC [7]: 300 µg/mL

SMILES: CN(C)c1ccc(/C=C/c2cccc[n+]2C)cc1.Cc1ccc(S(=O)(=O)[O-])cc1
- MIC [1]: 37.5 µg/mL
- MIC [2]: 300 µg/mL
- MIC [3]: 150 µg/mL
- MIC [4]: 300 µg/mL
- MIC [5]: 300 µg/mL
- MIC [6]: 150 µg/mL
- MIC [7]: 300 µg/mL
- MIC [8]: 300 µg/mL
